By IC50 is commonly meant the concentration that inhibits the measured activity by half. A word on the inhibition: it is the drop in the measured response relative to a control, in per cent.

For series [1], the target named is Cyclin-dependent kinase 10 (Homo sapiens, UniProt Q15131). Description: Inhibition of CDK10 in human HeLa cells lysate pre incubated for 15 mins followed by ATP acyl phosphate probe addition and measured after 10 mins by LC-MS/MS analysis. Format: subcellular. An outline of the steps: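 KiNativ profiling in HeLa lysate (5 mg/mL total protein). Lysate incubated 15 min with inhibitor at 50, 10, 2, 0.8 or 0 μM. ATP or ADP acylphosphate probe then added (5 μM final) and reacted 10 min. Reaction stopped with urea and analysed by targeted MS, using up to four fragment ions per kinase peptide-probe conjugate. % inhibition taken against untreated lysate. Run in duplicate.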

Series [2] has as its target Serine/threonine-protein kinase ULK3 (Homo sapiens, UniProt Q6PHR2). Description: Inhibition of ULK3 in human HeLa cells lysate pre incubated for 15 mins followed by ATP acyl phosphate probe addition and measured after 10 mins by LC-MS/MS analysis. The class given is subcellular.
For series [3], the target named is T1, Interleukin-1 receptor-associated kinase 4 (Homo sapiens) (UniProt Q9NWZ3).
T1 sequence (whole entry): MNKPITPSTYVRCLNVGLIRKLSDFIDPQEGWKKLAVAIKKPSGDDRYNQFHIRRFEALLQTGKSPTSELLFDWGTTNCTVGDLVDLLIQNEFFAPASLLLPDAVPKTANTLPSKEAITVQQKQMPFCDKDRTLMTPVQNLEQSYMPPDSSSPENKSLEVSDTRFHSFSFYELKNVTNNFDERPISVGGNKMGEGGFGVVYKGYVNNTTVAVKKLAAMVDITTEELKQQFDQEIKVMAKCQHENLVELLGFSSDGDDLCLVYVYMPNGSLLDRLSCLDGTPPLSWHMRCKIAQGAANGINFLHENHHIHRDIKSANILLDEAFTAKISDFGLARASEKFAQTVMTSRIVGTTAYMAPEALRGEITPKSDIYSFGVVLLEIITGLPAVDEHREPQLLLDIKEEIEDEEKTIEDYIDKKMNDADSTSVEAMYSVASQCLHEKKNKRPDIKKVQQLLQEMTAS
Description: Inhibition of IRAK4 in human HeLa cells lysate at 2 uM pre incubated for 15 mins followed by ATP acyl phosphate probe addition and measured after 10 mins by LC-MS/MS analysis relative to control. Format: subcellular. The following applies: time 25.0 min.

The target of series [4] is Mitogen-activated protein kinase kinase kinase 2 (Homo sapiens, UniProt Q9Y2U5). Kind of series: Inhibition of MAP3K2 in human HeLa cells lysate pre incubated for 15 mins followed by ADP acyl phosphate probe addition and measured after 10 mins by LC-MS/MS analysis. Format: subcellular.
A short description of series [5]: Toxicity in C57Bl/6 mouse assessed as body weight at 50 mg/kg, ip for 14 days (reference value: 0.2 to 0.208 kg). The class given is organism-based. The settings on record: in vivo, 336 h, time 14 day.
For series [6], the target named is Ribosomal protein S6 kinase alpha-1 (Homo sapiens, UniProt Q15418). Description: Inhibition of RSK1 domain 2 in human HeLa cells lysate at 10 uM pre incubated for 15 mins followed by ATP acyl phosphate probe addition and measured after 10 mins by LC-MS/MS analysis relative to control. Format: subcellular. The settings on record: time 25.0 min.
The target in series [7] is Ribosomal protein S6 kinase beta-2 (Homo sapiens, UniProt Q9UBS0). Kind of series: Inhibition of P70S6KB in human HeLa cells lysate at 2 uM pre incubated for 15 mins followed by ATP acyl phosphate probe addition and measured after 10 mins by LC-MS/MS analysis relative to control. The class given is subcellular. The following applies: time 25.0 min.
The next series deals with A549. Description: Antitumor activity against human A549 cells xenografted in NOD/SCID mouse assessed as reduction in BMK activation at 50 mg/kg, ip administered twice a day for 2 days by Western blot analysis. The class given is functional, organism-based. The following applies: time 2.0 day. An outline of the steps: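 A549 cells (1×10^6, in DMEM) were injected s.c. into the right flank of 6-week-old Nod/Scid mice. On day 21, mice received 50 mg/kg twice daily or carrier; 2 per group. After 2 days, tumors were homogenized in E1A buffer. Western blot read BMK1 activation (mobility shift) and p21, quantified by densitometry normalized to GAPDH.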

A short description of series [8]: Plasma concentration in Sprague-Dawley rat at 2 mg/kg, po measured after 8 hrs by LC-MS/MS analysis. Format: ADME, organism-based.
For another series, the target named is AMPK alpha1/alpha2 (Homo sapiens, UniProt P54646+Q13131). Description: Inhibition of AMPKalpha1/2 in human HeLa cells lysate pre incubated for 15 mins followed by ATP acyl phosphate probe addition and measured after 10 mins by LC-MS/MS analysis. The class given is subcellular. An outline of the steps: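 HeLa cell lysates (5 mg/mL total protein) were preincubated with inhibitor at 0, 0.8, 2, 10 or 50 μM for 15 min. ATP or ADP acylphosphate probe was then added (5 μM final) for 10 min, and reactions were stopped with urea. Up to four fragment ions per kinase probe-peptide were quantified by targeted MS. % inhibition was taken relative to untreated lysate. Run in duplicate.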

Series [9] deals with Dual specificity mitogen-activated protein kinase kinase 1 (Homo sapiens, UniProt Q02750). Description: Inhibition of MAP2K1 in human HeLa cells lysate at 10 uM pre incubated for 15 mins followed by ATP acyl phosphate probe addition and measured after 10 mins by LC-MS/MS analysis relative to control. The settings on record: time 25.0 min. Format: subcellular.
Series [10] can be described thus: Inhibition of MST4/YSK1 in human HeLa cells lysate at 10 uM pre incubated for 15 mins followed by ATP acyl phosphate probe addition and measured after 10 mins by LC-MS/MS analysis relative to control. The following applies: 25 min, condition cancer.
Series [11] addresses T2, Serine/threonine-protein kinase 4 (Homo sapiens) (UniProt Q13043).
T2 sequence (whole entry): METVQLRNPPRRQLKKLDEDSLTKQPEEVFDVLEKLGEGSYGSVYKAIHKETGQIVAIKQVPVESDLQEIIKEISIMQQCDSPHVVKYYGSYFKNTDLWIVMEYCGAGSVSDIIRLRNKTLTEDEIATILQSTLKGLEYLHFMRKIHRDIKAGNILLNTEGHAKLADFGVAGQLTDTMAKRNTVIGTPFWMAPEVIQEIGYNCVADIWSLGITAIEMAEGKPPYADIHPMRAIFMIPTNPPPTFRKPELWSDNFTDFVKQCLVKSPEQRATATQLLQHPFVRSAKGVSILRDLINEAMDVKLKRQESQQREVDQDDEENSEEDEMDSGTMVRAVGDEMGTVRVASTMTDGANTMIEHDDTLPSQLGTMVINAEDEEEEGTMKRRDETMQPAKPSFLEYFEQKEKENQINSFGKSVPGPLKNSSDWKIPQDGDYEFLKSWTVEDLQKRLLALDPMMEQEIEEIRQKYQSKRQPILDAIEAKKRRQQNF
Description: Inhibition of MST1 in human HeLa cells lysate at 50 uM pre incubated for 15 mins followed by ADP acyl phosphate probe addition and measured after 10 mins by LC-MS/MS analysis relative to control. The class given is subcellular. The following applies: time 25.0 min.

Active and inactive are the calls of the source. The calls are words filed in the database; no cut-off is given here.

Chain of Serine/threonine-protein kinase ULK3 (Q6PHR2 whole entry): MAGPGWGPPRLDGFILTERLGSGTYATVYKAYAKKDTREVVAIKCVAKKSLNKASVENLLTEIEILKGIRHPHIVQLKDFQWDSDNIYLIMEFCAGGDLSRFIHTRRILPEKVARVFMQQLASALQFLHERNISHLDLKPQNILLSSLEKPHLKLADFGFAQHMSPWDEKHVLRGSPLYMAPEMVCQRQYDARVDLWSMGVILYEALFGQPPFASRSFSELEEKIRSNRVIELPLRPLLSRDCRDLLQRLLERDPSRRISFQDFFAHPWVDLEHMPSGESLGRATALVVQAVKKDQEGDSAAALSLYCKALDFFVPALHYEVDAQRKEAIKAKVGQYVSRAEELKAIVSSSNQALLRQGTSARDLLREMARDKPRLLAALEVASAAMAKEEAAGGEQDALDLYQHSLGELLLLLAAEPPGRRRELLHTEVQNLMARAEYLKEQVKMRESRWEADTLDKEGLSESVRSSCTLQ
Chain of Ribosomal protein S6 kinase beta-2 (Q9UBS0 whole entry): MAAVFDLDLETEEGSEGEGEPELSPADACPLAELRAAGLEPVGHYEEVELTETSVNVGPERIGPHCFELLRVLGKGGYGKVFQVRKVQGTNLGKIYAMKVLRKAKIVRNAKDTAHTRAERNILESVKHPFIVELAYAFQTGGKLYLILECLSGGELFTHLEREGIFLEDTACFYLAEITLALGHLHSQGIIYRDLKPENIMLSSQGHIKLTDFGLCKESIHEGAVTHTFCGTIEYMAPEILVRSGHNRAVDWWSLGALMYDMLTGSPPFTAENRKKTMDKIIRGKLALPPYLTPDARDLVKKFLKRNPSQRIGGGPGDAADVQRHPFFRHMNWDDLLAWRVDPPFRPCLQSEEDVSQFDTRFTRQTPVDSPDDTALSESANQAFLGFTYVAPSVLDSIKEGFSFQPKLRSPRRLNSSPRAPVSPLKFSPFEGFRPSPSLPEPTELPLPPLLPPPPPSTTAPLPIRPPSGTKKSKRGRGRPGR
Chain of Ribosomal protein S6 kinase alpha-1 (Q15418 whole entry, the tested form may be a part): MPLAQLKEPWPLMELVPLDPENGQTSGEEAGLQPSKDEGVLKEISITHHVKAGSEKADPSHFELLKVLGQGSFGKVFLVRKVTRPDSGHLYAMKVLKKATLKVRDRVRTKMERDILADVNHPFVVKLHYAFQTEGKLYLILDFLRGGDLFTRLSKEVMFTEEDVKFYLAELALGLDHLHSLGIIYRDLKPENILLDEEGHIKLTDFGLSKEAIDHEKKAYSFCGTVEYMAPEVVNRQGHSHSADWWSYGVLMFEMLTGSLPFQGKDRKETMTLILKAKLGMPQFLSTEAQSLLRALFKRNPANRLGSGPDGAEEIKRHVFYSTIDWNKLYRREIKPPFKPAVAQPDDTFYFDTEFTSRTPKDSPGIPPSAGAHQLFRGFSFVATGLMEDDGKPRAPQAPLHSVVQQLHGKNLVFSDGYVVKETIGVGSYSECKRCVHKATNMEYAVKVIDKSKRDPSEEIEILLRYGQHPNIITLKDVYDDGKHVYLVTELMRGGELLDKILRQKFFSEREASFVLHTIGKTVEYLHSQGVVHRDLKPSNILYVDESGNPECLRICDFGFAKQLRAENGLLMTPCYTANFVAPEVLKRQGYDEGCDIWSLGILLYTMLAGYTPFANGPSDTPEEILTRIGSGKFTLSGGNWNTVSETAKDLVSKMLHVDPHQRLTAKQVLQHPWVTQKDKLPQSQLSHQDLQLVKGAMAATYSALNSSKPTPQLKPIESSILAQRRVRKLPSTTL
Chain of Dual specificity mitogen-activated protein kinase kinase 1 (Q02750 whole entry): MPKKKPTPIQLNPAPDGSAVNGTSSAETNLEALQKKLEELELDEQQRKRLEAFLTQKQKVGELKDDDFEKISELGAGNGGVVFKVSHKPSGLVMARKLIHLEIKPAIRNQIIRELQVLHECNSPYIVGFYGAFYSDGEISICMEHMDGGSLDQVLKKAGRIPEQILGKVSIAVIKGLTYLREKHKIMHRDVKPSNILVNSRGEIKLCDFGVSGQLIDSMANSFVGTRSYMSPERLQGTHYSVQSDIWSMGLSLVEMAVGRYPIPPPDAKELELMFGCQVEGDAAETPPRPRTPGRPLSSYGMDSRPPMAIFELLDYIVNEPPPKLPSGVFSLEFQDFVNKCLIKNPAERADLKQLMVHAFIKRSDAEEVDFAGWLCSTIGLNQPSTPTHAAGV
Chain of Cyclin-dependent kinase 10 (Q15131 whole entry, the tested form may be a part): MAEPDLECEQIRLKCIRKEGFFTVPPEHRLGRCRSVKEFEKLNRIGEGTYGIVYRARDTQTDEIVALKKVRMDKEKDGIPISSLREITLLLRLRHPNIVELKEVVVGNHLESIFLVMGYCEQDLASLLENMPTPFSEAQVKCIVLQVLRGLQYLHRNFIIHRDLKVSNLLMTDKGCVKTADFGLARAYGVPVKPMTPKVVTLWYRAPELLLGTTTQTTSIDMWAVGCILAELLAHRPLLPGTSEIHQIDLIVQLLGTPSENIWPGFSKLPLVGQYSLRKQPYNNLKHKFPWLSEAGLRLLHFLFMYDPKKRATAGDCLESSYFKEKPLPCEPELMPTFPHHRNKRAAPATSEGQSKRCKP
Chain of AMPK alpha1/alpha2 (P54646 whole entry, the tested form may be a part): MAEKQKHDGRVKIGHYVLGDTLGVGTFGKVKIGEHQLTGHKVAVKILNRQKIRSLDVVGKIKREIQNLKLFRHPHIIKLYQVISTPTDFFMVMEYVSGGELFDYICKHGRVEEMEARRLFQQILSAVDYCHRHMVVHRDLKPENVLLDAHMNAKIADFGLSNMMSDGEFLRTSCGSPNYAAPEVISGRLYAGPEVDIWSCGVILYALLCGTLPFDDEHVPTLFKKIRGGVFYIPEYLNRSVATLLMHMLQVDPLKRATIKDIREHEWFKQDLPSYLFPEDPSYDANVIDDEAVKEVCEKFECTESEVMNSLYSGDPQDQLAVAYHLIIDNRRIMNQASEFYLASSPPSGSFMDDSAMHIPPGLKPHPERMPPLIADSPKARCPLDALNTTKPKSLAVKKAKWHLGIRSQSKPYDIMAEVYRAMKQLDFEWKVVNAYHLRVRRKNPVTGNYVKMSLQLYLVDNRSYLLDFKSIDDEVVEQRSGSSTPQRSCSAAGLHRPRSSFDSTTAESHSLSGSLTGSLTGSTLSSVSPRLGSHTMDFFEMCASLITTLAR
Chain of AMPK alpha1/alpha2 (Q13131 whole entry, the tested form may be a part): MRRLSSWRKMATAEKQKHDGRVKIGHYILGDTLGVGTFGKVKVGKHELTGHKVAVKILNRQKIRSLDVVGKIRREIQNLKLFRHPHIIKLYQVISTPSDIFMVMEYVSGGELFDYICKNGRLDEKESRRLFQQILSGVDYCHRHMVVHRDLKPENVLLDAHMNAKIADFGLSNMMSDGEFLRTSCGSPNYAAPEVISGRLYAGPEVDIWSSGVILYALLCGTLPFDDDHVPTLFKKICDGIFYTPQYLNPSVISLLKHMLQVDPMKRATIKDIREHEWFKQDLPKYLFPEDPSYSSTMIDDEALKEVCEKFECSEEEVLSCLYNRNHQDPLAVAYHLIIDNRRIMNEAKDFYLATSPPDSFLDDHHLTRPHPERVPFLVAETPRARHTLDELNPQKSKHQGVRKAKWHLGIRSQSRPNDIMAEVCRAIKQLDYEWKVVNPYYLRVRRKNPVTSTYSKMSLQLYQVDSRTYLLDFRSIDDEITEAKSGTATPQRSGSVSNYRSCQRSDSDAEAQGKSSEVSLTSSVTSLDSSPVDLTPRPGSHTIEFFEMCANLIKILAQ
Chain of Mitogen-activated protein kinase kinase kinase 2 (Q9Y2U5 whole entry): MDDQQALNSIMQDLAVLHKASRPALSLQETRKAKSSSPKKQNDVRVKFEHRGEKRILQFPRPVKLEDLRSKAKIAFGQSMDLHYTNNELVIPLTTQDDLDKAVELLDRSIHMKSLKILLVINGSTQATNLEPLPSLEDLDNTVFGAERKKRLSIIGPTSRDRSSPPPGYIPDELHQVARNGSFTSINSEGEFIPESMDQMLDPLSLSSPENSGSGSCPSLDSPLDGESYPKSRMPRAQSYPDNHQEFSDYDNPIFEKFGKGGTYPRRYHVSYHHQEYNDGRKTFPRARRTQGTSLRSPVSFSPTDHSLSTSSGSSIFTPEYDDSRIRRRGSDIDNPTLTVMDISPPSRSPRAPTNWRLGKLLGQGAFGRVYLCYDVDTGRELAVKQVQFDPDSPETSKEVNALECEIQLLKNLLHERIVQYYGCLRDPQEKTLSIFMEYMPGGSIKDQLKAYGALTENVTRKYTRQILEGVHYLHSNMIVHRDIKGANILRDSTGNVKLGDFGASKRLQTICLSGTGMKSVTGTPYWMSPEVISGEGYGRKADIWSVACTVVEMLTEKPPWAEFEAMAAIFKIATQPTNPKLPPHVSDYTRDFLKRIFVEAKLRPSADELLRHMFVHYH

Take `CCOc1cc(N2CCC(O)CC2)ccc1Nc1ncc2c(n1)N(C)c1ccccc1C(=O)N2C`: the IC50 (in [1]; in series [2]; in series [4]; at AMPK alpha1/alpha2) was greater than 50 µM each time. The inhibition is 6.7% in series [3]; 20.9% in [6]; 1.9% in series [7]; -1.9% in series [9]; 10.2% in series [11]. For the same molecule, the Activity in [5] came out at 0.02 kg. Moreover, in the series on A549, the result was Active. Further, the concentration at 8 h in series [8] worked out at 34 nM. Also, the inhibition at 10 µM in [10] was found to be 5.1%.

The record behind these values is ChEMBL document CHEMBL5661979, “Pharmacological inhibition of BMK1 suppresses tumor growth through promyelocytic leukemia protein” (Cancer Cell, 2010).
